SMILES strings stand for the structures.

These results are taken from ChEMBL document CHEMBL4513216, “Probing the Open Global Health Chemical Diversity Library for Multistage-Active Starting Points for Next-Generation Antimalarials” (ACS Infect Dis, 2020).

The nature of the data set: Toxicity liver stage against HepG2, at 10uM. It is filed as cell-based. The arrangement: test concentration 10 uM, cell line HepG2-A16-CD81EGFP. To be noted: human, HepG2-A16-CD81EGFP cells; read-out: INHIBITION
The procedure, abridged: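 Uninfected HepG2-A16-CD81EGFP cells, 3 × 10^3 per well, 1536-well, plated on prespotted compound at 10 μM final, parasite-free screening media added to match infected plates; puromycin 10 μM positive, DMSO 0.5% negative; run in parallel with 48 h PbLuc assay at 37 °C, 5% CO2; viability by CellTiter-Glo luminescence, normalized to controls.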
On to `CSc1ccccc1CN1C[C@H]2CC[C@@H](C1)N(CC1CC1)C2=O`, for which the cytotoxicity at 10 µM is -4.81%.

For the molecule `CSc1ccc(OCCN2CCNC(=O)CC2)cc1`, the cytotoxicity at 10 µM worked out at 5.59%.

`COc1ccc(OC)c(CN2CCCCCC2c2cccs2)c1` (configuration not stated): the cytotoxicity at 10 µM was -5%.

Regarding `COc1ccc(C(=O)CN(C2=NCCCCC2)c2ccccc2)cc1`, the cytotoxicity at 10 µM was determined as 9.62%.

Consider `O=C(NCCc1ccncc1)[C@@H]1CC[C@@H]2[C@@H](CCN2Cc2ccco2)O1`, for which the cytotoxicity at 10 µM was 1.15%.

For the molecule `CC(O)CN1CCN(C(=O)CN(C)c2ccc(C#N)cn2)CC1` (configuration not stated), the cytotoxicity at 10 µM is -0.785%.

`CC(=O)N1CCC(Nc2cc(F)ccc2OCC2CCCO2)CC1` (configuration not stated): the cytotoxicity at 10 µM is -14.3%.

In the case of `Cc1n[nH]c(C)c1CNC(=O)NC1CCCCC1`, the cytotoxicity at 10 µM came to 1.91%.

Consider `c1cncc(CO[C@H]2CC[C@H]3[C@@H]2OCCN3C2CCOCC2)c1`, for which the cytotoxicity at 10 µM is -14.4%.

`O=C1CC[C@@H]2[C@@H](CCN2C(=O)c2ccsc2)N1CC1CC1`: the cytotoxicity at 10 µM was -10.9%.

For the molecule `CC(=O)Nc1ncc(S(=O)(=O)Nc2cccc(C)c2)s1`, the cytotoxicity at 10 µM worked out at 7.63%.

As for `COCCCNC(=O)CN(C)Cc1ccc(F)cc1Cl`, the cytotoxicity at 10 µM is -7.33%.

Take `CC(=O)N1CCCN(Cc2nnc(C(C)(C)C)o2)CC1`: the cytotoxicity at 10 µM was -4.13%.

In the case of `COc1ccc(Br)cc1SCCC(N)=O`, the cytotoxicity at 10 µM was found to be 7.72%.

In the case of `CN1CCN(C(=O)CCn2ncc3ccccc32)CC(C(N)=O)C1` (configuration not stated), the cytotoxicity at 10 µM was 4.33%.

In the case of `N[C@@H]1c2ccccc2C2(CCN(c3ccc(C(F)(F)F)cn3)CC2)[C@H]1O`, the cytotoxicity at 10 µM is -5.78%.

As for `CCCOc1cccc(C(=O)N2CCCC(n3cncn3)C2)c1` (configuration not stated), the cytotoxicity at 10 µM is -4.39%.

Turning to `O=C(Cc1cccnc1)N1CCC2(CCN(C3CCOC3)CC2)C1` (configuration not stated), the cytotoxicity at 10 µM was found to be 5.08%.

With `COCc1nc2cc(NCc3cc[nH]n3)ccc2o1`, the cytotoxicity at 10 µM came to 6.7%.

With `O=S1(=O)c2ccccc2C2(CCN(Cc3cccnc3)C2)N1CC1CC1` (configuration not stated), the cytotoxicity at 10 µM is -68.7%.

Regarding `COc1ccc(CS(=O)(=O)CC(=O)NCC2CC2)cc1F`, the cytotoxicity at 10 µM is -0.265%.

For the molecule `COCC1CN(C(=O)Cc2cccs2)Cc2c1cnn2C` (configuration not stated), the cytotoxicity at 10 µM is -65.6%.

Consider `O=C(CCc1ccc(F)cc1)NS(=O)(=O)c1ccc2c(c1)OCCO2`, for which the cytotoxicity at 10 µM was -12.8%.

`OC(CN1CCN(Cc2ccc(F)cc2)CC1)C1CC1` (configuration not stated): the cytotoxicity at 10 µM was -23.4%.

In the case of `NC(=O)C1(c2cnccn2)CCCN1C(=O)Cc1ccsc1` (configuration not stated), the cytotoxicity at 10 µM was 1.54%.

Turning to `CCc1nccc(CN2CCCC(CNC(=O)c3occc3C)C2)n1` (configuration not stated), the cytotoxicity at 10 µM is 2.28%.

Consider `O=S(=O)(NC1CCN(CC(F)(F)F)C1)c1cc(F)cc(F)c1` (configuration not stated), for which the cytotoxicity at 10 µM was -5.18%.

Consider `O=C(O)c1cccc(N2CCC(Oc3cccc(F)c3)CC2)n1`, for which the cytotoxicity at 10 µM was -44.1%.

Regarding `CCN(CC)C1CCN(C(=O)c2cc(CC(C)C)nn2CC)C1` (configuration not stated), the cytotoxicity at 10 µM was -7.74%.

Take `Cc1ccc(NC2CCN(C(=O)CCNc3ncccn3)CC2)nn1`: the cytotoxicity at 10 µM was -7.69%.

On to `O=C(c1ccsc1)N1CCc2ncc(Cn3cncn3)n2CC1`, for which the cytotoxicity at 10 µM was -78%.

Consider `Cc1noc(C2CCC3(CCN(C(=O)c4sccc4C)CC3)O2)n1` (configuration not stated), for which the cytotoxicity at 10 µM was determined as 8.94%.

In the case of `CC1(C)OC(=O)N(CC(=O)N2CCC(c3ccccc3F)C2)C1=O` (configuration not stated), the cytotoxicity at 10 µM was determined as 0.189%.

As to `Cn1cc(CCNCC2CNc3ccnn3C2)cn1` (configuration not stated), the cytotoxicity at 10 µM amounted to 3.34%.

With `c1ccc(CN2CCc3c(COCC4CC4)cncc3C2)nc1`, the cytotoxicity at 10 µM was determined as 2.41%.

For `Cn1nc(Cn2cccn2)c2c1CN(C1CCOC1)C2` (configuration not stated), the cytotoxicity at 10 µM was found to be 6.92%.

With `COc1cccc(Oc2nc(C)c(C(=O)O)s2)c1OC`, the cytotoxicity at 10 µM worked out at 1.96%.

As to `CC(=O)N1CCc2c(nc(-c3ccncc3)nc2N(C)CC(O)CO)C1` (configuration not stated), the cytotoxicity at 10 µM is -13.1%.

For `Fc1cccc(C2CCCCN2Cc2nc(-c3cnccn3)no2)c1` (configuration not stated), the cytotoxicity at 10 µM is -3.02%.

Turning to `O=C(O)CSc1nnc(-c2cn[nH]c2)n1-c1ccccc1Cl`, the cytotoxicity at 10 µM is -3.54%.

Regarding `Cc1cc(CN2CCN(C(=O)c3sccc3C3CC3)CC2)no1`, the cytotoxicity at 10 µM was -10%.

With `Cc1cccc(CNC2CC(=O)N(CCc3cccc(Cl)c3)C2)n1` (configuration not stated), the cytotoxicity at 10 µM is -134%.

As for `COc1ccnc(N2CCCN(Cc3ncc(C(C)C)o3)CC2)n1`, the cytotoxicity at 10 µM was determined as 1.74%.

As for `CN(Cc1ccno1)c1nc(C2CCCC2)nc2c1cnn2C`, the cytotoxicity at 10 µM was 7.27%.

For `O=C1CCC(C(=O)NCCOc2ccccc2-c2ccccc2)CN1` (configuration not stated), the cytotoxicity at 10 µM is 5.47%.

As for `CC1CCN(CC(O)CNc2ccccn2)CC1` (configuration not stated), the cytotoxicity at 10 µM was determined as 11.4%.

As for `CC1CCCCN1S(=O)(=O)NCc1cccnc1OC1CCCC1` (configuration not stated), the cytotoxicity at 10 µM was -89.8%.

Consider `Cc1ccc2[nH]c(=O)c(CN(C)Cc3cc(C4CC4)[nH]n3)cc2c1`, for which the cytotoxicity at 10 µM is -3.07%.

In the case of `CCOCCOC(C)C(=O)Nc1ccnn1-c1ccccc1C` (configuration not stated), the cytotoxicity at 10 µM is -0.308%.

Consider `CNC(=O)CCNC(=O)c1cccc(Cn2nc(C)cc2C)c1`, for which the cytotoxicity at 10 µM was -16.6%.

Take `CC(=O)N1CCC2(CCCN(C(=O)c3ccccc3)C2)C1` (configuration not stated): the cytotoxicity at 10 µM was determined as 9.52%.

In the case of `N#Cc1ccc(C(=O)N2CCC(c3ncc[nH]3)CC2)cn1`, the cytotoxicity at 10 µM was -3.27%.

For the molecule `O=C(CS(=O)(=O)Cc1nnnn1C1CC1)NCCc1ccccc1`, the cytotoxicity at 10 µM was 2.92%.

Turning to `CN1CCN(CCCOc2ccccc2CN2C[C@H]3CC[C@H]2C3)CC1`, the cytotoxicity at 10 µM was -7.88%.

Turning to `COc1cccc(CNCCc2cc(F)cc3c2OCOC3)c1OC`, the cytotoxicity at 10 µM was 4.32%.

As to `CC(C)CNc1nc(C(=O)/N=c2\[nH]nc(C(C)(C)C)s2)cs1`, the cytotoxicity at 10 µM amounted to 9.6%.

On to `O=C(c1ccnc(-n2cnnc2)c1)N1CCCC2(CCNC2)C1` (configuration not stated), for which the cytotoxicity at 10 µM was -19.1%.

Take `CCc1noc(C)c1C(=O)N1CCC(c2[nH]ncc2S(C)(=O)=O)C1` (configuration not stated): the cytotoxicity at 10 µM was -6.94%.

With `Clc1cccc(C(CNCc2cccnc2)N2CCOCC2)c1` (configuration not stated), the cytotoxicity at 10 µM was -4.45%.

Consider `O=C(c1cc[nH]n1)N1CC[C@@H]2CN(Cc3ccncc3)S(=O)(=O)[C@@H]2CC1`, for which the cytotoxicity at 10 µM is 10.5%.

Consider `CC(C)Cc1noc(CN(C)c2cc(N(C)C)ncn2)n1`, for which the cytotoxicity at 10 µM was -0.75%.

Turning to `Cc1nc(C2CCCN2C(=O)CCc2ccccc2)ncc1C(N)=O` (configuration not stated), the cytotoxicity at 10 µM is -19.5%.

With `Clc1cncc(N2CCN(Cc3ccon3)CC2)n1`, the cytotoxicity at 10 µM worked out at 6.94%.

For the molecule `CCOc1ncccc1Cn1cc(-c2ccc(CO)o2)nn1`, the cytotoxicity at 10 µM is -1.91%.

As for `Cc1ccc2c(n1)N(Cc1cccnc1)CCN(C(=O)C1CC=CC1)C2`, the cytotoxicity at 10 µM came out at 8.07%.

Turning to `Cc1nnc2sc(-c3cc(C(C)C)n[nH]3)nn12`, the cytotoxicity at 10 µM is -7.88%.

Take `CCN(Cc1nc2c(cnn2C)c(=O)[nH]1)c1cc(C)cc(C)c1`: the cytotoxicity at 10 µM is -5.83%.

Regarding `Cc1cc(NCC(C)C)ccc1C(=O)N(C)C`, the cytotoxicity at 10 µM was 9.86%.

In the case of `Cn1ccnc1CNC(=O)N1CCCC(Cc2nccn2C)C1` (configuration not stated), the cytotoxicity at 10 µM was 2.63%.

On to `Cc1cc(N2CCN(C(=O)Cc3ccc4c(c3)OCO4)CC2)cc(C)n1`, for which the cytotoxicity at 10 µM was -18%.

Take `Cc1cccc(C(=O)NCCS(=O)(=O)Cc2ccccc2)c1`: the cytotoxicity at 10 µM is -7.43%.

With `O=C(Nc1ccccc1F)c1nn(C2CCS(=O)(=O)C2)c2c1CCCC2` (configuration not stated), the cytotoxicity at 10 µM is 6.17%.
